What all share (type): cell-based
Data set [1] has as its system MDA-MB-231 (human breast cancer) cells. As to the kind of experiment: MTT cell viability assay, MDA-MB-231. Conditions: for inhibition at 25 µM: MDA-MB-231; for viability at 10 µM / viability at 25 µM / viability at 50 µM: MDA-MB-231, 72 h, read-out: Cell viability (%) ±SD. In a few lines: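 MDA-MB-231 cells were grown as a monolayer in DMEM with 10% heat-inactivated FBS and 1% penicillin-streptomycin at 37 °C in humidified CO2, subcultured every third day with trypsin-EDTA, and used before passage 8. Cells were exposed 72 h to 10, 25 and 50 μM. Medium was removed, MTT added for 3 h at 37 °C, formazan dissolved in DMSO and read at 595 nm. Viability is relative to untreated control, triplicates, ±SD. IC50 comes from the viability-versus-concentration plot.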
In general terms: Formazan colour is commonly taken as a measure of viable cells.

For data set [2], the system named is MCF-7 breast cancer cells. As to the kind of experiment: MTT cell viability assay, MCF-7. Conditions: Homo sapiens; for inhibition at 25 µM: MCF7; for IC50: MCF7, 72 h, read-out: IC50 against MCF-7 breast cancer cells line; for viability at 1 µM / viability at 10 µM / viability at 25 µM: MCF7, read-out: Cell viability (%) ±SD. The gist of the method: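 After medium removal, MTT was added for 3 h at 37 °C in CO2, formazan dissolved in DMSO and absorbance read at 595 nm. Viability is relative to untreated cells, triplicates, n = 3, ±SD. IC50 comes from plotting percent viability against concentration.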

For data set [3], the system named is MDA-MB-453 cells. Briefly: MTT cell viability assay, MDA-MB-453. Conditions: for viability at 1 µM / viability at 10 µM / viability at 25 µM: Homo sapiens, MDA-MB-453, read-out: Cell viability (%) ±SD; for IC50 against MDA-MB-453 cells: tested at 1, 10 and 25 μM. The gist of the method:
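MDA-MB-453 (HER2-positive) cells were exposed to test compound at 1, 10 and 25 μM for 72 h. After medium removal, MTT was added for 3 h at 37 °C in CO2. Formazan was dissolved in DMSO and absorbance read at 595 nm. Percent viable cells are relative to untreated control cells.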

The nature of data set [4]: MTT cell viability assay, normal MCF-10A cells. The note with it: human, MCF-10A normal mammary epithelial cells. The gist of the method:
(§1)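 Normal mammary epithelial MCF-10A cells were exposed to test compound at 25, 50 and 100 μM for 72 h. Cells were then given MTT after medium removal, 3 h at 37 °C in CO2. Formazan was dissolved in DMSO and absorbance read at 595 nm. Viability is expressed as percent of untreated control cells.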

For data set [5], the system named is normal mammary epithelial MCF-10A cells. As to the kind of experiment: MTT cell viability assay, normal MCF-10A cells. Conditions: tested at 25, 50 and 100 μM. In a few lines: as §1

What is called inhibition is the percentage by which the read-out fell short of the control. A higher inhibition goes with strong suppression. One may read the viability as a read-out of living cells in per cent, often relative to untreated cells. By IC50 is commonly meant the concentration needed to halve the response being measured. As for `CC(=O)OC[C@@H]1O[C@H](n2cc(Cn3ccc4nc(-c5ccc(C(F)(F)F)cc5)cc(=O)n43)nn2)[C@@H](OC(C)=O)[C@H](OC(C)=O)[C@@H]1OC(C)=O` (stereo in doubt) [Compound 36, (2S,3R,4R,5S,6S)-2-(Acetoxymethyl)-6-(4-((7-oxo-5-(4-(trifluoromethyl)phenyl)pyrazolo[1,5-a]pyrimidin-1(7H)-yl)methyl)-1H-1,2,3-triazol-1-yl)tetrahydro-2H-pyran-3,4,5-triyl triacetate], in data set [1], the inhibition at 25 µM was ~50%, the viability at 10 µM amounted to 70.4 ± 5.36%, the viability at 25 µM worked out at 46.1 ± 3.32% and the viability at 50 µM turned out to be 41.2 ± 1.26%. Further, in data set [2], the inhibition at 25 µM was ~50%, the IC50 was determined as 4.93 µM, the viability at 1 µM was 52.3 ± 3.1% and the viability at 10 µM is 32.4 ± 0.9%. In data set [2], the viability at 25 µM was determined as 28.1 ± 4.4%. Moreover, in data set [3], the viability at 1 µM is 91.5 ± 4.6%, the viability at 10 µM was 82.9 ± 1.2%, the viability at 25 µM was found to be 63.8 ± 1.7% and the “IC50 against MDA-MB-453 cells” value was “did not reach up to IC50 value”. In addition, in data set [4], the viability at 72 h, 25 µM came to 88.6 ± 1.5%; the viability at 72 h, 50 µM was determined as 86.1 ± 2.8%; the viability at 72 h, 100 µM amounted to 84.2 ± 3%. In addition, the “growth inhibitory activity against normal breast epithelial cell (MCF-10A)” value in data set [5] was “none of these compounds did have any growth inhibitory activity”.

As to `COc1ccc(-c2cc(=O)n3c(ccn3Cc3cn([C@H]4O[C@H](COC(C)=O)[C@@H](OC(C)=O)[C@H](OC(C)=O)[C@@H]4OC(C)=O)nn3)n2)cc1` [Compound 41, (2R,3R,4S,5S,6S)-2-(Acetoxymethyl)-6-(4-((5-(4-methoxyphenyl)-7-oxopyrazolo[1,5-a]pyrimidin-1(7H)-yl)methyl)-1H-1,2,3-triazol-1-yl)tetrahydro-2H-pyran-3,4,5-triyl triacetate], in data set [1], the inhibition at 25 µM was ~50%, the viability at 10 µM was found to be 66.7 ± 8.21%, the viability at 25 µM was determined as 54.3 ± 6.12% and the viability at 50 µM amounted to 44.2 ± 4.11%. Also, in data set [2], the inhibition at 25 µM is ~50%, the IC50 was determined as 21.8 µM, the viability at 1 µM came to 72.8 ± 4.2% and the viability at 10 µM amounted to 58.2 ± 3.8%. Moreover, the viability at 25 µM in data set [2] was determined as 48.1 ± 3.5%. For the same compound, in data set [3], the viability at 1 µM is 96.4 ± 4.8%, the viability at 10 µM came out at 77.4 ± 5.4%, the viability at 25 µM is 95.1 ± 35.7% and the “IC50 against MDA-MB-453 cells” value is “did not reach up to IC50 value”. In data set [4], this compound gave a viability at 72 h, 25 µM of 89.8 ± 2.8%; a viability at 72 h, 50 µM of 84.2 ± 5.8%; a viability at 72 h, 100 µM of 83 ± 1.5%. Further, in data set [5], the “growth inhibitory activity against normal breast epithelial cell (MCF-10A)” value is listed as “none of these compounds did have any growth inhibitory activity”.

The values above are taken from PMC10762718 (RSC Advances, 2024).
